Experimental data taken from PMC6943132 (Nucleic Acids Research, 2019).
Where two headings read alike, the source gives them in different places.

T1: BenM WT (Acinetobacter sp. ADP1, UniProt O68014 1-304)
T1 sequence: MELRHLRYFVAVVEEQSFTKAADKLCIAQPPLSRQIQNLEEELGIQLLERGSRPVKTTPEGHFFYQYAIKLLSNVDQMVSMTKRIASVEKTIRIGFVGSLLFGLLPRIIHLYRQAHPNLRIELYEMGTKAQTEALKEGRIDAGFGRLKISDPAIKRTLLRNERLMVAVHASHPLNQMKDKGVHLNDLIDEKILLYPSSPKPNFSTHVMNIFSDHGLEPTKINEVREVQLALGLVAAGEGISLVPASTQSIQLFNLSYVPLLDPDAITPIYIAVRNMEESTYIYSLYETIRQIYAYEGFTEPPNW

B1: 209bp_CYC1pro (dsDNA)
DNA 1: ATTAGGACCTTTGCAGCATAAATTACTATACTTCTATAGACACACAAACACAAATACACACACTAAATTAATA
DNA 2: TATTAATTTAGTGTGTGTATTTGTGTTTGTGTGTCTATAGAAGTATAGTAATTTATGCTGCAAAGGTCCTAAT
B2: BenM WT: Acinetobacter sp. ADP1 CCM-binding LysR-type transcriptional activator BenM, wild type (protein, UniProt O68014 1-304, looked up)
HTH-type transcriptional …: T1 sequence

Legend:
BenM WT = target: T1, BenM WT; assay: BLI
209 bp_CYC1pro = assay: Biolayer interferometry of BenM WT on negative control cyc1 promoter element; type: binding; details: BLI, 1.6–100 nM WT BenM
In short: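 His-tagged protein purified on a HisTrap column with stepwise imidazole elution (Tris–HCl, NaCl, glycerol, DTT, pH 7.9), then optionally polished by Superdex 200 gel filtration (50 mM Tris–HCl, 150 mM NaCl, pH 8.0). Biotinylated 209 bp promoter duplex was annealed at 94°C for 2 min, then RT for 3 h. Kinetics were kept only when fit R² > 0.95; Req/Rmax fractional saturation versus protein concentration gave the Hill coefficient.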

[1] = system: 209bp_CYC1p_BenO_T1::yEGFP reporter; type: cell-based, Saccharomyces cerevisiae; details: P < 0.05
[2] = system: 209bp_CYC1p_BenO_T1::yEGFP reporter; type: cell-based, Saccharomyces cerevisiae
In short: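 S. cerevisiae CEN.PK carrying a chromosomal yeGFP reporter and plasmid-borne BenM variants, grown overnight in SC-Leu at 30°C. Cultures were subcultured 1:100 into medium ± CCM for 22–23 h, then flow cytometry (488 nm) gave MFI from 10 000 gated single cells. Controls were run in biological triplicate. Fold induction is inducer-medium MFI divided by control-medium MFI. Populations were compared by two-tailed Mann–Whitney test.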

| Molecule | binding result (BenM WT) | binding to negative control cyc1 promoter element (209 bp_CYC1pro) | lowest adipic acid concentration with significant induction [1] [mM] | fold-induction ([2]; 0.035 mM CCM) | fold-induction ([2]; 0.070 mM CCM) | fold induction ([2]; 1.4 mM CCM vs control medium) [fold] | lowest CCM concentration with significant induction (lower detection limit) ([2]; P < 0.05 vs control medium) [mM] | fold induction by CCM ([2]; within the operational range of WT BenM) [fold] |
| --- | --- | --- | --- | --- | --- | --- | --- | --- |
| B1 | no binding |  |  |  |  |  |  |  |
| B2 |  | no binding was observed | 14 | 0.90 ± 0.05 | 1.02 ± 0.14 | 2.8 | 0.56 | 5 |
